E-selectin induc = E-selectin induction in HUVECs, primary screen, imaging, HUVEC, immunofluorescence imaging, single point. activation, % at 7.58 µM. P16581. normalized: neutral wells 0, TNF-alpha wells 100. 260,000 tested, 0.37% active;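 active means mean E-selectin-positive cell signal at least 10% of the positive control, reached in at least 60% of replicates, without over 20% cell loss; inconclusive means no rule given, readout overlaps actives, possibly toxicity-flagged; inactive means the rest, including those meeting only one limit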
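Assay system: HUVEC, human umbilical vein endothelial cells / Amount: 3,000 HUVEC/well / Controls: TNF-alpha positive control, DMSO neutral control / Compound dosing: single concentration / Medium: EGM-2 over gelatin coat / Evaluation: percent E-selectin-positive cells / Signal: immunofluorescence imaging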
DENV2 CPE rescue = inhibitors of DENV2 cytopathic effect, primary screen, cell-based, plate reader, single concentration. DENV2-infected cells, cytopathic effect rescue. AID 651640, 2012. CPE inhibition, % at 9.99 µM. 350,000 tested, 1.7% active; in the data active means CPE inhibition above about 20%, passing the limit was not always enough; inconclusive means no clear call, values can overlap the other calls; tested in BHK-21 cells;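 further: 0% = median of neutral control wells and 100% = median of positive control wells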
CFTR F508del cor = F508del CFTR correction, initial screen, CFBE line, single point; CFBE cells, YFP halide quenching; stimulated with forskolin plus potentiator P3; % fluorescence drop versus neutral controls; activity (quench increase), % at 7.58 µM; 350,000 tested, 0.36% active;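 active means mean added fluorescence quench of at least 8% versus neutral control, with both replicates also reaching 8%; inconclusive means only one of the mean or replicate conditions met; inactive means mean below 8% and not both replicates reaching 8%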;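 further: cells transiently co-express mutant CFTR-F508del with the halide-sensitive YFP; corrector assay measuring rescue of mutant channel to the surface after 24 h compound exposure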
ERAP1 HTS inh = human ERAP1 aminopeptidase inhibitors, primary screen, biochemical, single point, plate reader | 340,000 tested, 0.15% active | Endoplasmic reticulum aminopeptidase 1 (Homo sapiens), Q9NZ08 | recombinant ERAP1, Leu-AMC fluorescence, 60 min | inhibition, % at 10.7 µM;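 active means mean replicate inhibition of at least 30%, or all replicates individually reaching that 30% level; inactive means mean below 30% and not every replicate reaching it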;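 further: 0% = neutral control wells and 100% = L-leucinethiol positive control wells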
FGF22 binding = binders of human FGF22 protein, primary screen, FGF22 synaptogenesis inhibitor project, biophysical, thermal shift, single point. recombinant FGF22 thermal shift, SYPRO orange fluorescence; percent of sucrose octasulfate shift, DMSO zero. 340,000 tested, 1.5% active. Fibroblast growth factor 22 (Homo sapiens), Q9HCT0. activity (Tm shift, normalised), % at 9.99 µM;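 active means mean Tm shift, scaled 0 neutral to 100 positive control, at about 1.3% or above, every replicate too, limit read from the data; inconclusive means no clear call, values can overlap the other calls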
Target sequence (Q9HCT0 whole entry, looked up): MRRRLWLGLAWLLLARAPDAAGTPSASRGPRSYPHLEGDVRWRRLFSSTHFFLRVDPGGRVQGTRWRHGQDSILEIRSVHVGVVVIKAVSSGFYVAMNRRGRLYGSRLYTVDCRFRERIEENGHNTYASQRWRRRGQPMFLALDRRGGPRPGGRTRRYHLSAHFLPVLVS
An asterisk follows results filed as active. Sampled rows, rich in hits. Any-hit rate of the full collection: about 3.7%.

C[C@H]1CCCCO[C@H](CN(C)C(=O)Nc2cccc3ccccc23)[C@@H](C)CN([C@@H](C)CO)C(=O)c2cc(NC(=O)Cc3ccccc3)ccc2O1 was read as E-selectin induc 0, DENV2 CPE rescue 5, CFTR F508del cor -10, ERAP1 HTS inh -3 and FGF22 binding 0.
For NC(=O)CC(NC(=O)Cc1ccc(Br)cc1)c1ccc(NCc2ccc(F)cc2)c([N+](=O)[O-])c1 (stereo unspecified) the results were E-selectin induc 1, CFTR F508del cor 3, ERAP1 HTS inh 4 and FGF22 binding 44*.
C[C@@H]1CCCCO[C@H](CN(C)CC2CCCCC2)[C@@H](C)CN([C@H](C)CO)C(=O)c2cc(NC(=O)CCC(F)(F)F)ccc2O1 was read as E-selectin induc -1, DENV2 CPE rescue 52*, CFTR F508del cor 2 and FGF22 binding 0.
N#Cc1ccccc1 was read as DENV2 CPE rescue 30*, CFTR F508del cor 0, ERAP1 HTS inh 4 and FGF22 binding 0.
For CC(C)Cn1c(SCC(=O)N2CCOCC2)nc2ccccc2c1=O the results were DENV2 CPE rescue -1, CFTR F508del cor 2, ERAP1 HTS inh 0 and FGF22 binding 0.
For CCCNC(=O)Nc1ccc2c(c1)OC[C@@H](C)N(C(=O)c1ccccc1F)C[C@@H](C)[C@@H](OC)CN(C)C2=O the results were E-selectin induc 0, DENV2 CPE rescue -8, CFTR F508del cor 1, ERAP1 HTS inh -1 and FGF22 binding 0.
COc1ccc2nc(Cl)c(C#N)cc2c1 was read as DENV2 CPE rescue 17, CFTR F508del cor -1, ERAP1 HTS inh 1 and FGF22 binding 42.
Screening COc1ccc(NC(=O)N(C)C[C@H]2Oc3cc(C#CCC(C)C)ccc3S(=O)(=O)N([C@H](C)CO)C[C@H]2C)cc1 returned E-selectin induc 0, DENV2 CPE rescue -1, CFTR F508del cor 1, ERAP1 HTS inh -1 and FGF22 binding 0.
`C/C(O)=C(/C=NCC(=O)O)C(=O)Nc1nccs1` gave CFTR F508del cor 1, ERAP1 HTS inh -1 and FGF22 binding 43*.
`C[C@H]1CN([C@@H](C)CO)C(=O)c2ccccc2-c2ccccc2CO[C@H]1CN(C)C(=O)c1cc(Cl)cc(Cl)c1` gave E-selectin induc 0, DENV2 CPE rescue 9, CFTR F508del cor 0, ERAP1 HTS inh 5 and FGF22 binding 0.
Cc1ccc(S(=O)(=O)N2CCCNCC2)cc1 was read as E-selectin induc 0, DENV2 CPE rescue 23*, CFTR F508del cor -2, ERAP1 HTS inh 0 and FGF22 binding 0.
`COc1cccc(-c2ccc3c(c2)O[C@H](CN(C)Cc2cncnc2)[C@H](C)CN([C@@H](C)CO)S3(=O)=O)c1` gave E-selectin induc 0, DENV2 CPE rescue 28*, CFTR F508del cor 0, ERAP1 HTS inh -2 and FGF22 binding -1.
For C=CCN1C(=O)c2ccccc2Sc2ccc(C(=O)NC(C)C)cc21 the results were E-selectin induc 0, DENV2 CPE rescue 0, CFTR F508del cor 0, ERAP1 HTS inh 1 and FGF22 binding 0.
For C[C@@H]1CN([C@@H](C)CO)C(=O)c2cc(NC(=O)CCCCCC(=O)Nc3ccccc3N)ccc2O[C@@H]1CN(C)Cc1ccc2c(c1)OCO2 the results were DENV2 CPE rescue 20*, CFTR F508del cor 1, ERAP1 HTS inh 2 and FGF22 binding 0.
`Cc1ccc(N/C=C2\CCCCC2=O)nc1` gave E-selectin induc 0, DENV2 CPE rescue 4, CFTR F508del cor -2, ERAP1 HTS inh -1 and FGF22 binding 43*.
Screening O=C(CNC(=O)c1ccccc1)OCC(=O)N1N=C(c2ccc(Cl)cc2)CC1c1ccco1 (stereo unspecified) returned E-selectin induc 0, DENV2 CPE rescue 6, CFTR F508del cor 1, ERAP1 HTS inh 0 and FGF22 binding 43*.
Cc1ccc(NC(=O)CSc2n[nH]c(N)n2)cc1S(=O)(=O)N1CCOCC1 was read as E-selectin induc 0, DENV2 CPE rescue -5, CFTR F508del cor -3, ERAP1 HTS inh 2 and FGF22 binding 44*.
O=C(NN1C(=O)NC2(CCCCC2)C1=O)c1ccc(Cl)c(Cl)c1 was read as E-selectin induc 1, DENV2 CPE rescue inconclusive, CFTR F508del cor -2, ERAP1 HTS inh 0 and FGF22 binding 1.
Screening CCC(=O)N1CCC2(CC1)CN(Cc1ccc(Cl)cc1)[C@H](CO)c1[nH]c3cc(OC)ccc3c12 returned E-selectin induc 0, DENV2 CPE rescue 2, CFTR F508del cor 2, ERAP1 HTS inh 2 and FGF22 binding 0.
Screening Cc1ccc(S(=O)(=O)Nc2cccc3c2O[C@@H](CN(C)Cc2ccc(C(=O)Nc4ccccc4N)cc2)[C@@H](C)CN([C@@H](C)CO)C3=O)cc1 returned E-selectin induc 1, DENV2 CPE rescue -8, CFTR F508del cor 1, ERAP1 HTS inh 2 and FGF22 binding 0.
CC1CC(C)CN(C(=O)C2CC(=O)N(c3ccc4c(c3)OCCO4)C2)C1 (stereo unspecified) was read as E-selectin induc 24, DENV2 CPE rescue 3, CFTR F508del cor -1, ERAP1 HTS inh -2 and FGF22 binding 0.
O=C(O)c1ccc(-c2nc(-c3ccccc3)cs2)cc1 was read as DENV2 CPE rescue -3, ERAP1 HTS inh 3 and FGF22 binding 0.
For COc1ccc(Cl)cc1NC(=S)Nc1ccccc1C the results were DENV2 CPE rescue 0, CFTR F508del cor 1, ERAP1 HTS inh 5 and FGF22 binding 0.
C[C@@H]1CN([C@@H](C)CO)C(=O)c2cc(NC(=O)Nc3ccc4c(c3)OCO4)ccc2O[C@H]1CN(C)C was read as E-selectin induc 45*, DENV2 CPE rescue 0, CFTR F508del cor -1, ERAP1 HTS inh -4 and FGF22 binding 0.
For C[C@H](CO)N1C[C@H](C)[C@@H](CN(C)Cc2ccc(C(=O)O)cc2)Oc2c(NS(=O)(=O)c3ccccc3)cccc2C1=O the results were E-selectin induc 0, DENV2 CPE rescue 2, CFTR F508del cor 0, ERAP1 HTS inh 1 and FGF22 binding 0.
`O=C(CC1CC1)N[C@H]1C[C@@H]2O[C@H](CO)CC[C@@H]2O[C@@H]1CCc1ccc(C#Cc2ccccc2)cc1` gave DENV2 CPE rescue 28*, CFTR F508del cor 0, ERAP1 HTS inh 0 and FGF22 binding 0.
Screening Cc1ccc(S(=O)(=O)N(C)C[C@@H]2OCCCC[C@H](C)Oc3ccc(NS(=O)(=O)c4c(C)noc4C)cc3C(=O)N([C@H](C)CO)C[C@H]2C)cc1 returned DENV2 CPE rescue 112*, CFTR F508del cor 0, ERAP1 HTS inh -1 and FGF22 binding 0.
Screening CO[C@@H]1CN(C)C(=O)c2cc(NC(C)=O)ccc2OC[C@H](C)N(C(=O)c2ccccc2)C[C@@H]1C returned E-selectin induc 0, DENV2 CPE rescue -8, ERAP1 HTS inh -1 and FGF22 binding 0.
For CO[C@@H]1CN(C)C(=O)c2ccc(NC(=O)Nc3cc(F)ccc3F)cc2OC[C@@H](C)N(C(=O)c2ccccn2)C[C@H]1C the results were E-selectin induc 0, DENV2 CPE rescue 87*, CFTR F508del cor 1, ERAP1 HTS inh 2 and FGF22 binding 0.

Screening data as filed in PubChem.
